Shown is part of a subset that was picked to be rich in hits.
T cruzi growth-1 – blocks T. cruzi growth in NIH3T3 culture | T. cruzi beta-gal in NIH3T3, GalScreen luminescence, 90 h | actives 5.9% (n = 77,000) | inhibition, % at 8.34 µM;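 active = mean inhibition above about 93%, with at least 55% of replicates each passing it, limit read from the data, passing the limit was not always enough; inconclusive = only one of those two conditions holds; inactive = neither condition holds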
IDH1 R132H inh – blocks human IDH1 R132H reductase activity; O75874; diaphorase/resazurin fluorescence, 60 min; inhibition, % at 10 µM; actives 0.18% (n = 70,000); AID 624101; in the data active = inhibition above about 34%; inconclusive = no clear call, values can overlap the other calls; inactive = below about 11%;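 also: 0% = DMSO and 100% = no enzyme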
Target sequence (O75874 whole entry R132H): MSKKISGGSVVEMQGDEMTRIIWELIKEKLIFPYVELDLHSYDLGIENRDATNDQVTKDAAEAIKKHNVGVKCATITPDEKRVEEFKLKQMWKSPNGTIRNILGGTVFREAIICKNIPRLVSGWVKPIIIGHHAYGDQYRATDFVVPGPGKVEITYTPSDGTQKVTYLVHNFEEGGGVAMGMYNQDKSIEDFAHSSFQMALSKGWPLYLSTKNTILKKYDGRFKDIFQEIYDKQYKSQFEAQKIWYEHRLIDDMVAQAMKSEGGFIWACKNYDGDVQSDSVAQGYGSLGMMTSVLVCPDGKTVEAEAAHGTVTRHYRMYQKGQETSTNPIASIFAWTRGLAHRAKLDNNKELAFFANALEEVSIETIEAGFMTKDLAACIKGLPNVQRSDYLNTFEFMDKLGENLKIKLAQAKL
KDM4C inh – inhibitors of human demethylase GASC-1 KDM4C; AID 720574; GST-KDM4C 2-372, H3K9me3 peptide, LANCE TR-FRET; actives 0.15% (n = 96,000); inhibition, % at 12.5 µM;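 active = mean replicate inhibition above about 25%, with at least 55% of replicates also reaching it, limit read from the data, passing the limit was not always enough; inconclusive = only one of those two conditions met; inactive = neither condition met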
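Material: GST-tagged GASC-1 (JMJD2C) catalytic fragment, aa 2-372. Input: enzyme final amount 10 nM. Medium: HEPES buffer, pH 7.5, plus ascorbate. Reagent: H3K9me3 peptide substrate, Fe(II), 2-oxoglutarate. Doses: single dose. Times: reaction 30 min RT, detection step 1 h RT. Measured by: LANCE TR-FRET. Evaluation: Fall in 671/618 emission ratio as inhibition.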
T cruzi growth-2 – inhibitors of T. cruzi proliferation; T. cruzi beta-gal in NIH3T3, GalScreen luminescence, 90 h; shares compounds with T cruzi growth-1; actives 72% (n = 5,600); inhibition, % at 8.35 µM;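 active = mean replicate inhibition above about 95% and at least 55% of replicates individually reaching it, limit read from the data; inconclusive = only one of the two criteria is met; inactive = neither criterion is met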
T cruzi growth-3 – inhibitors of T. cruzi proliferation | shares compounds with T cruzi growth-1 | T. cruzi beta-gal in NIH3T3, GalScreen luminescence, 90 h | inhibition, % at 2.09 µM | actives 21% (n = 5,600);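 active = mean inhibition above about 95%, with at least 55% of replicates also reaching it, limit read from the data; inconclusive = meets just one of the two conditions; inactive = meets neither condition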;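 also: plate controls were neutral control median for no effect and positive control median for full effect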
3T3 cytotox – NIH/3T3 (mouse) viability loss. shares compounds with T cruzi growth-1. NIH/3T3 viability, CellTiter-Glo ATP luminescence, 90 h. cytotoxicity (signal decrease), % at 8.35 µM. actives 14% (n = 5,600);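 active = mean signal decrease across replicates above about 35% based on untreated-well scatter, with enough replicates individually passing, limit read from the data; inconclusive = no rule stated though some were filed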;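 also: 0% = median of neutral control wells and 100% = median of positive control wells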
NIH3T3 tox 2 – NIH/3T3 (mouse) viability loss; shares compounds with T cruzi growth-1; AID 651744; inhibition, % at 24.9 µM; NIH/3T3 viability, CellTiter-Glo ATP luminescence, 90 h; actives 56% (n = 5,600);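 active = mean loss of cell viability signal at or above a set limit, and enough replicates individually reaching it; inconclusive = meets only the mean limit or only the replicate share; inactive = meets neither condition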;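 also: 0% = median of neutral control wells and 100% = median of positive control wells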
* = called active by the depositor.

Results for COc1ccccc1C#Cc1ccc2c(c1)O[C@@H](CN(C)Cc1ccncc1)[C@@H](C)CN([C@@H](C)CO)S2(=O)=O ?
T cruzi growth-1: 123*; IDH1 R132H inh: 0; KDM4C inh: 12; T cruzi growth-2: 101*; T cruzi growth-3: 101*; 3T3 cytotox: 10; NIH3T3 tox 2: 40*

Results for COc1ccccc1NC(=O)N[C@H]1CC[C@@H](CCn2cc(-c3ccccc3OC)nn2)O[C@H]1CO ?
T cruzi growth-1: 113*; IDH1 R132H inh: 0; T cruzi growth-2: 69; T cruzi growth-3: 41; 3T3 cytotox: -13; NIH3T3 tox 2: 9

What do the screens show for `COC(=O)c1ccccc1NC(=O)CSc1nnc(-c2ccccc2)o1`?
IDH1 R132H inh: 1

How did O=S(=O)(Cc1ccccc1)N1CCCCN2[C@H](CO)[C@@H](c3ccc(-c4ccccc4)cc3)[C@H]2C1 do in these assays?
T cruzi growth-1: 112*; KDM4C inh: 0; T cruzi growth-2: 101*; T cruzi growth-3: 33; 3T3 cytotox: 20; NIH3T3 tox 2: 106*

Results for CCc1cccc(C)c1NC(=O)CSc1nnc(-c2ccc(Cl)cc2Cl)n1C ?
IDH1 R132H inh: -1

How did Cc1c(Cl)ccc2c(C(=O)Nc3ccc(S(=O)(=O)N4CCOCC4)cc3)cc(-c3cccnc3)nc12 do in these assays?
IDH1 R132H inh: 0

How did Cc1ccc(-n2c(=O)c3c4c(sc3n3c(SCC(=O)c5ccc(F)cc5)nnc23)CCCC4)cc1 do in these assays?
IDH1 R132H inh: 0

Results for Cc1ccc(OCC(=O)NC(=S)Nc2cc(-c3nc4ncccc4o3)ccc2Cl)cc1 ?
IDH1 R132H inh: 0

Results for COc1ccc(S(=O)(=O)N(C)C[C@@H]2Oc3c(NC(=O)Nc4cccc5ccccc45)cccc3C(=O)N([C@@H](C)CO)C[C@@H]2C)cc1 ?
T cruzi growth-1: 109*; IDH1 R132H inh: 1; KDM4C inh: 0; T cruzi growth-2: 33; T cruzi growth-3: -16; 3T3 cytotox: -4; NIH3T3 tox 2: 49*

What do the screens show for `CC(C)(C)c1ccc(OCc2nnc(Sc3ccc([N+](=O)[O-])cn3)n2-c2ccccc2)cc1`?
IDH1 R132H inh: 0

Results for C[C@H](NC(=O)[C@H]1[C@H](CO)[C@H]2Cn3c(cccc3=O)[C@@H]1N2C(=O)C1CCC1)c1ccccc1 ?
T cruzi growth-1: -16; KDM4C inh: -1

How did C[C@@H]1CN([C@H](C)CO)C(=O)c2cc(C#CCN(C)C)cnc2O[C@@H]1CN(C)Cc1ccc(-c2ccccc2)cc1 do in these assays?
T cruzi growth-1: 63; IDH1 R132H inh: -2; KDM4C inh: 0

What do the screens show for `COc1ccc(NC(=O)Nc2ccc3c(c2)C(=O)N([C@H](C)CO)C[C@H](C)[C@@H](CN(C)Cc2ccc4c(c2)OCO4)OCCCC[C@H](C)O3)cc1`?
T cruzi growth-1: inconclusive; IDH1 R132H inh: 0; KDM4C inh: 0; T cruzi growth-2: 105*; T cruzi growth-3: 57; 3T3 cytotox: 23; NIH3T3 tox 2: 30

Results for COc1ccc(NC(=O)c2ccccc2NC(=O)COc2ccc(Cl)cc2)cc1 ?
IDH1 R132H inh: 0

Results for C[C@@H]1CN([C@H](C)CO)S(=O)(=O)c2ccc(C#CC3CC3)cc2O[C@@H]1CN(C)CC1CC1 ?
T cruzi growth-1: 105; IDH1 R132H inh: 0; KDM4C inh: -2

What do the screens show for `CCC(Sc1nc(N)cc(=O)[nH]1)C(=O)Nc1ccc2ccccc2c1` (centres undefined)?
IDH1 R132H inh: 0

What do the screens show for `C[C@H](CO)N1C[C@H](C)[C@H](CN(C)C(=O)C2CCCCC2)Oc2cc(Br)ccc2S1(=O)=O`?
T cruzi growth-1: 30; IDH1 R132H inh: -1; KDM4C inh: -2

What do the screens show for `COCC#Cc1ccc2c(c1)O[C@H](CN(C)Cc1ccncc1)[C@H](C)CN([C@H](C)CO)S2(=O)=O`?
T cruzi growth-1: 29; IDH1 R132H inh: 12; KDM4C inh: 2

How did Cc1cccc(S(=O)(=O)N2CCCCN3[C@H](CO)[C@H](c4ccc(C#C[C@H](C)O)cc4)[C@H]3C2)c1 do in these assays?
T cruzi growth-1: 106*; KDM4C inh: 1; T cruzi growth-2: inconclusive; T cruzi growth-3: 36; 3T3 cytotox: 33; NIH3T3 tox 2: 41*

What do the screens show for `O=C(Nc1ccc(F)cc1)Nc1ccc2c(c1)[C@H]1C[C@@H](CC(=O)N3CCCCC3)O[C@@H](CO)[C@H]1O2`?
T cruzi growth-1: 111*; IDH1 R132H inh: 0; KDM4C inh: -2; T cruzi growth-2: 18; T cruzi growth-3: -5; 3T3 cytotox: -7; NIH3T3 tox 2: -1

How did COc1ccc(S(=O)(=O)Nc2ccc3c(c2)C(=O)N([C@H](C)CO)C[C@H](C)[C@H](CN(C)S(=O)(=O)c2ccccc2)OCCCC[C@H](C)O3)cc1 do in these assays?
IDH1 R132H inh: 1; KDM4C inh: -1

What do the screens show for `CC=Cc1ccc2n(c1=O)C[C@@H]1[C@@H](CO)[C@H](C(=O)NCC3CC3)N(CCC(F)(F)F)[C@H]21` (mixture of isomers)?
T cruzi growth-1: 111*; KDM4C inh: 5; T cruzi growth-2: -47; T cruzi growth-3: 3; 3T3 cytotox: -10; NIH3T3 tox 2: 6

Results for Cc1ccccc1S(=O)(=O)N[C@H]1CC[C@@H](CCn2cc(-c3ccccc3)nn2)O[C@H]1CO ?
T cruzi growth-1: 36; IDH1 R132H inh: -1; KDM4C inh: -1

What do the screens show for `CCCC#Cc1ccc([C@H]2[C@H]3CN(S(=O)(=O)Cc4ccccc4)CCCCN3[C@H]2CO)cc1`?
T cruzi growth-1: 100*; KDM4C inh: -2; T cruzi growth-2: 104*; T cruzi growth-3: 81; 3T3 cytotox: inconclusive; NIH3T3 tox 2: 76*

How did CC1OC(OC2C(O)C(C)OC(OCC3OC(OC4C(C)OC(Oc5cc(O)c6c(=O)c(O)c(-c7ccc(O)c(O)c7)oc6c5)C(O)C4O)C(O)C(O)C3OC(=O)/C=C/c3ccc(O)cc3)C2O)C(O)C(O)C1O (centres undefined) do in these assays?
IDH1 R132H inh: -2

How did CC(C)C#Cc1ccc2c(c1)O[C@@H](CN(C)C(=O)C1CCCCC1)[C@H](C)CN([C@@H](C)CO)S2(=O)=O do in these assays?
T cruzi growth-1: 52; KDM4C inh: 1

How did CN1c2ccc(-c3cccc(C#N)c3)cc2[C@H]2[C@H](CCN2S(=O)(=O)c2ccccc2)[C@@H]1CO do in these assays?
T cruzi growth-1: 94; KDM4C inh: -1

Screening data: PubChem, Broad Institute
